# Experiments:
# [1] = Selectivity ratio of IC50 for human CYP11B1 expressed in human renal leiomyoblastoma cells harboring FDXR/FDX to IC50 for human CYP11B2 expressed in human renal leiomyoblastoma cells harboring FDXR/FDX; type: cell-based
# How it was run: (§1)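 Cells with endogenous FDXR/FDX and no detectable CYP11B activity, stably transfected (CMV promoter, neomycin selection, G-418 400 µg/mL) with CYP11B1 or CYP11B2 of the named species. Assayed in DMEM/F12 with 2.5% charcoal-treated FCS. Substrate 1 µM 11-deoxycorticosterone (B2) or 11-deoxycortisol (B1), 16 hr. Aldosterone or cortisol in supernatant measured by HTRF. IC50 from 4-parameter MMF fit; selectivity factor is the B1/B2 IC50 ratio.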
# [2] = Solubility of the compound in phosphate buffer at pH 6.5 shaken for 2 hrs followed by overnight incubation; type: physicochemical
# How it was run: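 Lyophilisation solubility assay run in duplicate from 10 mM DMSO stock. DMSO evaporated and residue redissolved in 0.05 M phosphate, pH 6.5. Stirred 1 hr, shaken 2 hr, left overnight, then filtered. Filtrate and a 1/10 dilution analysed by HPLC-UV against a four-point calibration.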
# [3] = Free plasma concentration in cynomolgus monkey at 0.01 mg/kg; type: ADME, organism-based, Macaca fascicularis; details: in vivo
# How it was run: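 Cynomolgus monkeys, 2 per group, given single oral doses of 0.01, 0.1, 1 or 10 mg/kg as a suspension in hydroxyethylcellulose/polysorbate 80/parabens vehicle, 2 mL/kg. Synacthen 14.5 µg/kg given i.m. at 1 hr. Plasma compound levels by LC/MS-MS. Average free exposure calculated from AUC0-7hr and corrected for plasma protein binding.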
# [4] = Plasma clearance in iv dosed cynomolgus monkey; type: ADME, organism-based, Macaca fascicularis
# Cynomolgus monkey [5] = assay: In vivo inhibition of CYP11B1 in cynomolgus monkey assessed as reduction in ACTH-induced 11-deoxycortisol at 0.01 to 10 mg/kg, po preincubated for 1 hr followed by ACTH challenge and measured after 60 mins by LC/MS-MS analysis; type: ADME, organism-based, Macaca fascicularis
# How it was run: (§2)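 Cynomolgus monkeys preselected as Synacthen responders (at least 2-fold rise in aldosterone, cortisol and corticosterone). Two animals per group. Oral vehicle or compound at 0.01–10 mg/kg in hydroxyethylcellulose/polysorbate 80/paraben suspension (2 mL/kg) at T=0, then 14.5 µg/kg Synacthen i.m. at 1 hr. EDTA blood drawn from -5 min to 24 h. Plasma steroids measured by LC/MS-MS; data shown 60 min after challenge.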
# [6] = target: T1, Cytochrome P450 11B2, mitochondrial (Homo sapiens, UniProt P19099); assay: Inhibition of CYP11B2 in H295R cell assessed as reduction in 18-hyroxycorticosterone by LC/MS-MS method
# T1 sequence (P19099 whole entry): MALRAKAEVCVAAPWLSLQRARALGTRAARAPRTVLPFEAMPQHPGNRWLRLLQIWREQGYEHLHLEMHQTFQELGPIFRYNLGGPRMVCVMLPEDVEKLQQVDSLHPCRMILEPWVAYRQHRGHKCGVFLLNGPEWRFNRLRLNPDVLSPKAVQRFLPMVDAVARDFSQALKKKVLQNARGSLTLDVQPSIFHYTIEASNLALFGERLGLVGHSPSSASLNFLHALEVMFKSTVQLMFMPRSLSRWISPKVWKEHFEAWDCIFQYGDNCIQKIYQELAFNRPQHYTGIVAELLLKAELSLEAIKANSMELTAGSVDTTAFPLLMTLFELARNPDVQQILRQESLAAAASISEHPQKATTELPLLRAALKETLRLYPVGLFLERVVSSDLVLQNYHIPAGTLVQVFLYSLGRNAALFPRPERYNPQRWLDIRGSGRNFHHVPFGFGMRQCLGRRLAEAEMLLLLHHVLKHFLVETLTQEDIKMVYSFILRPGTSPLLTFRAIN
# [7] = Selectivity ratio of IC50 for cynomolgus monkey CYP11B1 expressed in human G401 cells to IC50 for cynomolgus monkey CYP11B2 expressed in human G401 cells; type: cell-based; how it was run: as §1
# Cynomolgus monkey [8] = assay: In vivo inhibition of CYP11B1 in cynomolgus monkey assessed as reduction in ACTH-induced cortisol at 10 mg/kg, po preincubated for 1 hr followed by ACTH challenge and measured after 60 mins by LC/MS-MS analysis; type: ADME, organism-based, Macaca fascicularis; how it was run: as §2
# Cynomolgus monkey [9] = assay: In vivo inhibition of CYP11B1 in cynomolgus monkey assessed as reduction in ACTH-induced cortisol at 0.01 to 1 mg/kg, po preincubated for 1 hr followed by ACTH challenge and measured after 60 mins by LC/MS-MS analysis; type: ADME, organism-based, Macaca fascicularis; how it was run: as §2
compound,measurement,setting,value
CCS(=O)(=O)N1CC(Oc2cncc(N3C(=O)c4ccc(Cl)cc4C3(C)C)c2)C1,Ratio IC50,[1],162
same,solubility at 2 h,[2],78 µg/mL
same,Cp(f),[3],0.075 ng/mL
same,clearance,[4],4.6 mL/min/kg
same,Activity,Cynomolgus monkey [5],Non-Toxic
same,IC50,[6],< 1 nM
same,Ratio IC50,[7],664
same,Activity,Cynomolgus monkey [8],Toxic
same,Activity,Cynomolgus monkey [9],Non-Toxic

# Reference: ChEMBL document CHEMBL4616681, “Discovery of 3-Pyridyl Isoindolin-1-one Derivatives as Potent, Selective, and Orally Active Aldosterone Synthase (CYP11B2) Inhibitors” (J Med Chem, 2020)
